The subject of one data set is SST1–5. Particulars: cited from earlier work.
The subject of the next data set is mice. The data set can be described thus: Tail flick test. The format is in vivo, mouse. As to conditions: intrathecal, 1 mg/kg, positive control. The method, boiled down: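 Mice lightly sedated with 2% isoflurane, then given one intrathecal lumbar-puncture injection (5 μl) of saline, morphine 1 mg/kg, or test compound 0.025–0.75 mg/kg. Distal two-thirds of tail dipped in 52°C water; latency to withdrawal timed by chronometer. Result taken as mean tail flick latency.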
A general note: Hot-plate and tail-flick tests time the reaction to a heat stimulus.

For data set [1] the following is noted: following intravenous infusion; cited from earlier work.

Where no end group is shown, it is not given here.

In the case of “urotensin-II (ETPDCFWKYCV; ends and bridges not checked; cysteine pairing not given here; UniProt O95399 114-124, looked up) [UII]”, in the data set with SST1–5, the “activity at SST1–5” value is on record as “low activity”.
With `CN1CC[C@]23c4c5ccc(O)c4O[C@H]2[C@@H](O)C=C[C@H]3[C@H]1C5` [Morphine], the tail flick antinociception result in the data set with mice is “robust antinociception”.
In the case of octreotide, the in vivo half-life in data set [1] is 1.5 h. In the data set on SST1–5, the “SS receptor subtype selectivity” value is “preferentially activated SST2 over SST3 and SST5 and displayed little to no activity on SST1 or SST4”.

The values above are taken from publication PMC8942377 (Science Advances, 2022).
